According to ChEMBL document CHEMBL1153915, “[18F]FEAC and [18F]FEDAC: Two novel positron emission tomography ligands for peripheral-type benzodiazepine receptor in the brain” (Bioorg Med Chem Lett, 2009):

What was measured:
[1] = Displacement of [11C]flumazenil from CBR receptor in rat brain membrane; format: cell membranes
In short: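 Competition against [11C]flumazenil binding in rat brain homogenate; Ki derived; mean ± SD from duplicate homogenates.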

Translocator protein [2] = target: T1, Translocator protein (Rattus norvegicus, UniProt P16257); experiment: Displacement of [11C]DAA1106 from PBR receptor in rat brain membrane; format: cell membranes
T1 sequence (P16257 whole entry, looked up): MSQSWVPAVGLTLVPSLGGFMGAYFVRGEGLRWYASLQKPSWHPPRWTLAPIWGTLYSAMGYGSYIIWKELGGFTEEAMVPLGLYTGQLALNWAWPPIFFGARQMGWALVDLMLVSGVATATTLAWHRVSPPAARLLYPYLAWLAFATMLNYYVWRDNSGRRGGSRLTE

[3] = Distribution coefficient, log D in octanol/phosphate buffer at pH 7.4 by shaking flask method; format: physicochemical
Translocator protein [4] = target: T1, Translocator protein; experiment: Displacement of [11C]PK11195 from PBR receptor in rat brain membrane; format: cell membranes
Striatum [5] = experiment: Drug uptake in non-lesioned Sprague-Dawley rat striatum assessed as standardized uptake value; format: ADME, tissue-based; settings: in vivo
In short: (§1)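 Dynamic small-animal PET of [18F]-labelled ligand in neuroinflammatory rats (n = 4). Striatal time-activity curves are expressed as SUV = (radioactivity per cm3 tissue / injected radioactivity) × g body weight, as mean ± SD.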

Striatum [6] = experiment: Drug uptake in kainic acid-lesioned Sprague-Dawley rat striatum assessed as standardized uptake value; format: ADME, tissue-based; settings: in vivo; in short: as §1
Striatum [7] = experiment: Ratio of drug uptake in kainic acid-lesioned to non-lesioned Sprague-Dawley rat striatum after 10 to 20 mins; format: ADME, tissue-based; settings: in vivo
In short: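 From small-animal PET time-activity curves in neuroinflammatory rats (n = 4), the radioactivity in the lesioned striatum is divided by that in the non-lesioned striatum over the scan, and the maximum ratio is taken.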

Row | SMILES | Ki [1] [nM] | Ki (Translocator protein [2]) [nM] | logD [3] | Ki (Translocator protein [4]) [nM] | SUV (Striatum [5]) | SUV (Striatum [6]) | Ratio (Striatum [7])
1 | COc1ccc(OCCF)c(CN(C(C)=O)c2cc(F)ccc2Oc2ccccc2)c1 | > 1000 | 0.08 | 3.8 |  |  |  | 
2 | Cn1c(=O)n(CC(=O)N(CCF)Cc2ccccc2)c2nc(-c3ccccc3)ncc21 | > 8400 |  | 3.1 | 0.51 |  |  | 
3 | COc1ccc(OCC[18F])c(CN(C(C)=O)c2cc(F)ccc2Oc2ccccc2)c1 |  |  |  |  | 1.3 | 1.5 | 
4 | CCN(Cc1ccccc1)C(=O)Cn1c(=O)n(C)c2cnc(-c3ccccc3)nc21 | > 8400 |  | 3.3 | 0.2 |  |  | 
5 | CCC(C)N(C)C(=O)c1cc2ccccc2c(-c2ccccc2Cl)n1 (stereo not given) [PK-11195] | > 8400 |  | 3.7 |  |  |  | 

More lines, now with the values ahead:

Row | Ki [1] [nM] | Ki (Translocator protein [2]) [nM] | logD [3] | Ki (Translocator protein [4]) [nM] | SUV (Striatum [5]) | SUV (Striatum [6]) | Ratio (Striatum [7]) | SMILES
6 | 8400 |  | 3.2 | 1.34 |  |  |  | CN(Cc1ccccc1)C(=O)Cn1c(=O)n(CCF)c2cnc(-c3ccccc3)nc21
7 |  |  |  |  | 0.8 | 1.2 | 2.5 | CCN(Cc1ccccc1)C(=O)Cn1c(=O)n(CC[18F])c2cnc(-c3ccccc3)nc21
8 | > 8400 |  | 3.6 | 0.49 |  |  |  | CCN(Cc1ccccc1)C(=O)Cn1c(=O)n(CCF)c2cnc(-c3ccccc3)nc21
9 |  |  |  |  | 0.9 | 1.6 | 2.5 | CN(Cc1ccccc1)C(=O)Cn1c(=O)n(CC[18F])c2cnc(-c3ccccc3)nc21
